Compound activity as filed in PubChem BioAssay.
rCAG binder: binds r(CAG) RNA repeats. 370,000 compounds, 1.3% hits. r(CAG) RNA repeat, TO-PRO-1 dye displacement fluorescence. inhibition, % at 3 µM. AID 651821;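 active = inhibition above the plate cutoff, the mean of all test compounds on that plate plus 3 SD, cut at about 35% in these data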;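 note: 0% = DMSO alone and 100% = 100 µM mitoxantrone as full dye displacement; higher means more dye released from RNA so lower well fluorescence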
STEP block: inhibitors of human striatal-enriched phosphatase STEP; P54829; recombinant STEP, OMFP fluorogenic substrate, fluorescence; inhibition, % at 20 µM; 360,000 compounds, 0.25% hits; AID 588621;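 active = inhibition at 20 µM, scaled per plate between control wells, above about 37%, limit read from the data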;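 note: 0% = DMSO with enzyme and substrate and 100% = substrate only without enzyme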
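Material: STEP (striatal-enriched tyrosine phosphatase) enzyme, cell-free | Medium: 50 mM Bis-Tris pH 6.0 with 2.5 mM DTT and 0.005% Tween 20 | Read-out: Percent inhibition scaled to no-enzyme and uninhibited-enzyme controls, plate-pattern corrected | Signal: Fluorescence read at 480 nm ex / 540 nm em | Times: 20 min reaction, room temperature, in the dark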
NadD block: NadD (S. aureus) enzyme inhibition. inhibition, % at 20 µM. purified NadD enzyme, colorimetric absorbance read-out. AID 602399. 360,000 compounds, 0.78% hits; in the data active = inhibition above about 26%
Scp-1 inhibitor: inhibitors of human Scp-1 phosphatase. Q9GZU7. Recombinant Scp1, phosphopeptide, malachite green phosphate absorbance. inhibition, % at 20 µM. 340,000 compounds, 0.88% hits;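 active = inhibition above about 50% at 20 µM, limit read from the data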;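 note: plate controls were DMSO wells with enzyme for no effect and wells lacking enzyme for full effect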
Target sequence (Q9GZU7 76-261 limits assumed): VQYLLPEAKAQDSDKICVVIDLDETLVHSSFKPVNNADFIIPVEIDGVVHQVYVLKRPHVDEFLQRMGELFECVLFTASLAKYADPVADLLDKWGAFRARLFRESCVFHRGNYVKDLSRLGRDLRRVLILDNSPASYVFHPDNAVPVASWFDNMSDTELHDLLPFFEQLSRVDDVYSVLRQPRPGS
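Material – SCP-1 phosphatase catalytic domain, residues 76-261 · Buffer or medium – Acidic Tris acetate buffer with magnesium and detergent · Also added – Phospho 17-mer peptide substrate · Compound – single 20 µM dose, 1% DMSO · Times – 45 min room-temperature reaction, 5 min colour, 30 min stabiliser · Technique – Phosphate-binding colour reagent, absorbance read at 630 nm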
LMPTP inh: blocks human LMPTP phosphatase. inhibition, % at 20 µM. P24666. 360,000 compounds, 0.22% hits. recombinant LMPTP-A, OMFP fluorogenic substrate, fluorescence intensity;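 active = compounds that cut the enzyme signal by at least half of the control window in the single-dose screen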;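 note: plate controls were DMSO wells with enzyme plus substrate for no effect and substrate without enzyme for full effect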
Target sequence (P24666 whole entry, looked up): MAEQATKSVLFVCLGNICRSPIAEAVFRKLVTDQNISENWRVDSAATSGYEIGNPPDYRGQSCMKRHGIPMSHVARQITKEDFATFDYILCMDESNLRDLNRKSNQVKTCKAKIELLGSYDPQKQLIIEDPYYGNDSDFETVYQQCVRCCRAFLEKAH
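Material: LMPTP-A; amount: 0.625 nM enzyme; doses: single 20 µM dose; times: reaction 50 min, room temperature, dark; technique: fluorescence intensity of OMFP turnover product; benchmarks: no-enzyme and uninhibited controls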
rCAG binder conf: r(CAG) RNA repeat binding, confirmation; AID 652065; 4,300 compounds, 70% hits; inhibition, % at 3 µM; shares compounds with rCAG binder; TO-PRO-1 dye displacement fluorescence;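 active = inhibition above a per-plate cutoff, the mean inhibition of sample wells plus 3 SD, cut at about 35% in these data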;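 note: loss of TO-PRO-1 fluorescence as compound displaces dye from 1x1 AA loop RNA; 0% = DMSO only wells and 100% = 100 µM mitoxantrone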
DNA CAG counter: DNA CAG dye complex inhibition counter-screen; shares compounds with rCAG binder; d(CAG) DNA oligo TO-PRO-1 dye displacement, fluorescence; inhibition, % at 3 µM; 4,300 compounds, 94% hits; AID 652068;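 active = inhibition above its plate's cutoff, the mean test-well inhibition plus 3 SD, cut at about 4.8% in these data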;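 note: 0% = DNA dye mix with DMSO and 100% = 100 µM mitoxantrone; hits displace the dye from DNA and so lower well fluorescence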
The depositor's hits bear a star. Only some compounds are listed: those with a hit (about 2.6% of all), similar ones and a draw of the others.

Screening COc1ccc(N=C2SC(C(=O)Nc3ccc(C(=O)O)cc3)CC(=O)N2Cc2cccs2)cc1 (centres undefined) returned rCAG binder 61*, STEP block 0, NadD block 0, Scp-1 inhibitor -12, LMPTP inh 0, rCAG binder conf 60* and DNA CAG counter 20*.
`Cc1ccc(Nc2nc(-c3sc(N)nc3C)cs2)cc1` gave rCAG binder 15, STEP block -1, NadD block 15, Scp-1 inhibitor 2 and LMPTP inh -1.
O=C(COC(=O)COc1ccccc1)Nc1cccnc1Cl was read as rCAG binder 4, STEP block 4, NadD block -2, Scp-1 inhibitor -3 and LMPTP inh -1.
Screening O=C(Cc1c(F)cccc1Cl)Nc1ccc(S(=O)(=O)Nc2nccs2)cc1 returned rCAG binder 16, STEP block 1, NadD block 1, Scp-1 inhibitor -5 and LMPTP inh 0.
For COC(=O)[C@H](C(C)C)N(Cc1cn(CC2CCCCC2)nn1)S(=O)(=O)c1ccc(F)cc1Br the results were rCAG binder 4.
Screening Cc1ccccc1NC(=O)CCS(=O)(=O)c1ccccc1 returned rCAG binder 3.
Screening O=C(CN1CCN(Cc2ccccc2)CC1)N/N=C\c1c2ccccc2cc2ccccc12 returned rCAG binder 3.
CCC(=O)N[C@H]1C[C@@H]2O[C@@H](CO)CC[C@@H]2O[C@@H]1CCc1ccc(-c2cccc(OC)c2)cc1 was read as rCAG binder 5.
For Cc1ccc(S(=O)(=O)c2cc(Nc3ccccc3)ccc2O)cc1 the results were rCAG binder 15, STEP block -1, NadD block 2, Scp-1 inhibitor -6 and LMPTP inh 2.
For Cc1cccc(S(=O)(=O)Nc2ccc(-c3nc4ccc(C)cc4s3)cc2)c1 the results were rCAG binder 37*, STEP block -3, NadD block 11, Scp-1 inhibitor 0, LMPTP inh 2, rCAG binder conf 40* and DNA CAG counter 15*.
COc1ccc(-c2cc(-c3nnc(SCc4cccc5ccccc45)n3N)[nH]n2)cc1 was read as rCAG binder 16.
For CCc1ccc(CCNC(=O)OC2CCC23CCC(c2ccccc2)CC3)cc1 (centres undefined) the results were rCAG binder 3.
`CC1CN(C2=NC(=O)/C(=C3/C(=O)N(Cc4ccc(F)cc4)c4ccccc43)S2)CC(C)O1` (centres undefined) gave rCAG binder 5, STEP block 8, NadD block -2, Scp-1 inhibitor -7 and LMPTP inh 3.
`COc1cc(/C=C/C(=O)O)ccc1OS(=O)(=O)c1c(C)cc(C)cc1C` gave rCAG binder 36*, STEP block 1, NadD block -4, Scp-1 inhibitor 10, LMPTP inh -1, rCAG binder conf 28 and DNA CAG counter 9.4*.
COc1ccc(CNc2cccc3[nH]c(C(F)(F)F)nc23)cc1OC was read as rCAG binder 44*, STEP block -2, NadD block 0, Scp-1 inhibitor -4, LMPTP inh 3, rCAG binder conf 13 and DNA CAG counter 9.4*.
Cc1[nH]c2ccc(OC(F)(F)F)cc2c1CCN1C(=O)c2ccc(C(=O)O)cc2C1=O was read as rCAG binder 48*, STEP block 2, NadD block -2, Scp-1 inhibitor -9, LMPTP inh 0, rCAG binder conf 44* and DNA CAG counter 13*.
CCc1ccc(C(=O)/C=C/c2ccc([N+](=O)[O-])o2)cc1 was read as rCAG binder 38*, STEP block 5, NadD block 26, Scp-1 inhibitor -7, LMPTP inh 1, rCAG binder conf 17 and DNA CAG counter 11*.
COCCNC(=S)N(C)[C@H]1C[C@H]2c3[nH]c4c(-c5cccc(C)c5)cccc4c3CCN2C[C@H]1[C@H](C)O was read as rCAG binder 7.
`CCc1nnc(NS(=O)(=O)c2ccc(N/C=C\C(=O)c3ccc(F)cc3)cc2)s1` gave rCAG binder 48*, STEP block 5, NadD block 9, Scp-1 inhibitor -3, LMPTP inh 1, rCAG binder conf 61* and DNA CAG counter 23*.
For COc1ccccc1Nc1cc2cc(Br)ccc2c(=O)[nH]1 the results were rCAG binder 14, STEP block 17, NadD block 14, Scp-1 inhibitor 11 and LMPTP inh 9.
Cc1ccc(-n2c(SCC(=O)c3ccc(O)c(O)c3)nnc2-c2ccccc2)cc1 was read as rCAG binder 39*, rCAG binder conf 37* and DNA CAG counter 15*.
Screening CCn1c(SCC(=O)Nc2ccc(S(=O)(=O)Nc3cc(C)nc(C)n3)cc2)nc2sc(C)c(C)c2c1=O returned rCAG binder 53*, rCAG binder conf 34 and DNA CAG counter 11*.
For COC(=O)c1c(-c2ccc(C)cc2)csc1NC(=O)C1CC=CCC1C(=O)O (centres undefined) the results were rCAG binder 38*, STEP block -2, NadD block -1, Scp-1 inhibitor -5, LMPTP inh 0, rCAG binder conf 38* and DNA CAG counter 8.5*.
`O=C(CSc1nc2ccccc2s1)NNC(=S)Nc1ccc(Cl)cc1` gave rCAG binder 58*, STEP block 4, NadD block -1, Scp-1 inhibitor -8, LMPTP inh -1, rCAG binder conf 69* and DNA CAG counter 30*.
O=C(NC(=S)Nc1sc2c(c1C(=O)O)CCCC2)c1ccccc1 was read as rCAG binder 72*, STEP block 3, NadD block 8, Scp-1 inhibitor -12, LMPTP inh 1, rCAG binder conf 56* and DNA CAG counter 20*.
For Cc1ccc(C2C(C#N)=C(N)Oc3n[nH]c(-c4ccccc4)c32)o1 (centres undefined) the results were rCAG binder 41*, STEP block 4, NadD block 13, Scp-1 inhibitor -7, LMPTP inh 3, rCAG binder conf 40* and DNA CAG counter 20*.
